# Sampled rows, rich in hits. Any-hit rate of the full collection: about 2.3%.
# TRPC6 inh: mouse TRPC6 channel inhibitors, primary screen, cell-based, HEK293, membrane potential dye | ACh-evoked depolarization; hits give low values | Short transient receptor potential channel 6 (Mus musculus), Q61143 | 1.1% of 310,000 active | AID 2553, 2010 | B-score at 10 µM;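 active = B-score under library mean minus 3 SD, initial fluorescence not abnormally high, positive integrated signal ratio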;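 also: B-score derived from integrated fluorescence ratio over the kinetic read; more negative B-score means stronger inhibition of depolarization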
# TRPC6 activator: mouse TRPC6 channel activators, primary screen, cell-based, HEK293, membrane potential dye; HEK293-TRPC6 membrane potential dye fluorescence; hits give high values; B-score at 10 µM; Short transient receptor potential channel 6 (Mus musculus), Q61143; 0.13% of 310,000 active;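 active = B-score of the integrated fluorescence ratio above library mean plus 3 SD, and starting fluorescence ratio within library mean plus 5 SD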;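 also: higher score means more depolarization so channel activation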
# TRPC4 agonist: activators of mouse TRPC4 channel, primary screen, Fluo4 calcium, HEK293 TRPC4beta/mu-opioid cells; Short transient receptor potential channel 4 (Mus musculus), Q9QUQ5; Fluo4 calcium fluorescence; hits give high values; B-score at 10 µM; 0.49% of 310,000 active; AID 2237, 2010;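 active = B-score above 5 SD of library B-scores, and initial fluorescence ratio not above library mean plus 5 SD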;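 also: positive B-score marks a calcium rise read as TRPC4 activation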
# Target sequence (Q9QUQ5 whole entry, looked up): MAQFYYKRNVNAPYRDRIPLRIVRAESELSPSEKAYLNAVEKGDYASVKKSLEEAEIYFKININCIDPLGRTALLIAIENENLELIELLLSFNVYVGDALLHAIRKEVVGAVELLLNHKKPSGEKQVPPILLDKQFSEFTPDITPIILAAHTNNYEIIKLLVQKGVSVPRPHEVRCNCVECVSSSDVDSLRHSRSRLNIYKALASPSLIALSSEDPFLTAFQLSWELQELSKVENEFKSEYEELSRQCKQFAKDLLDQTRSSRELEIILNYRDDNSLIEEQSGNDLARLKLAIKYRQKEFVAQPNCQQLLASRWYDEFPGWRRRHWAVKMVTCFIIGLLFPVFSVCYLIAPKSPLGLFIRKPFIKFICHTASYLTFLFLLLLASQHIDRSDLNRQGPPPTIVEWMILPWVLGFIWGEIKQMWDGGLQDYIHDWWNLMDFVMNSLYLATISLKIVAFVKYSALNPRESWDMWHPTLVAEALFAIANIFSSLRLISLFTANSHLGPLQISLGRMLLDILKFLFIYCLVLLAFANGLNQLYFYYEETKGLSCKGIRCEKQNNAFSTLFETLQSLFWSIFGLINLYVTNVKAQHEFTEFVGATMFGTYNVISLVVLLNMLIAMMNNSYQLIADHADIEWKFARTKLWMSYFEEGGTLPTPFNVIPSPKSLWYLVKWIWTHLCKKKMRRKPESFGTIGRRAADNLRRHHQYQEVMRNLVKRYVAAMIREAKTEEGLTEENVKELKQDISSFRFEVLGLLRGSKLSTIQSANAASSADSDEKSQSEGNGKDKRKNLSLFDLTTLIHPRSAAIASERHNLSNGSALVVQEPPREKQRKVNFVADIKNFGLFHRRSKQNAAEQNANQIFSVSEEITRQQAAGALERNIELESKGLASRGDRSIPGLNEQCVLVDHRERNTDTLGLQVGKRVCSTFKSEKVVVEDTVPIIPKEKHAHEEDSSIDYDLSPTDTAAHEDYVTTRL
#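 Assay system – TRPC4beta and mu-opioid receptor HEK293 stable cells · Measured by – Fluo4 fluorescence, kinetic · Schedule – dye loading 45 min room temperature, 110 s kinetic read · Read-out – B-scored integrated calcium fluorescence ratio · Controls – buffer and maximal DAMGO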
# TRPC4 block: inhibitors of mouse TRPC4 channel, primary screen, Fluo4 calcium, HEK293 TRPC4beta/mu-opioid cells. Short transient receptor potential channel 4 (Mus musculus), Q9QUQ5. DAMGO-evoked Fluo4 calcium flux; hits give low values. B-score at 10 µM. 0.39% of 300,000 active. AID 2247, 2010;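 active = B-score over 3 SD under the library average, no early fluorescence shift, positive overall ratio signal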
#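 Assay system: Stable TRPC4beta/mu-opioid receptor HEK293 cells | Reagent: DAMGO in two steps, submaximal then maximal | Compound dosing: Single concentration per test compound | Signal: Fluo4 Ca2+ flux fluorescence | Evaluation: Per-well B score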
# TRPC4 PAM: positive allosteric modulators of TRPC4, primary screen, cell-based, mouse TRPC4beta, HEK293 mu-opioid, Fluo-4 calcium; AID 2227, 2009; DAMGO EC20, Fluo-4 Ca2+ flux; hits give high values; B-score at 10 µM; 0.42% of 310,000 active; Short transient receptor potential channel 4 (Mus musculus), Q9QUQ5;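 active = B-score of calcium response area above 5 SD of library B-scores, with initial fluorescence ratio within 5 SD of library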;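 also: B-score of integrated fluorescence ratio over time as area under calcium response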
# TRPC4 spec 2: second check of whether TRPC6 inhibitors also affect mouse TRPC4; 42% of 920 active; inhibition, % at 10 µM; HEK293 TRPC4/MOR, membrane potential dye fluorescence; channel activated by saturating DAMGO dose; AID 2776; shares compounds with TRPC6 inh;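 active = compounds whose fluorescence signal differed from control wells by over 3 SD, either direction, in both duplicate plates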
# TRPC4 spec: mouse TRPC4 modulation by TRPC6 hits, confirmation, selectivity assay for TRPC6 inhibitor project, cell-based, HEK293 TRPC4/mu-opioid, membrane potential dye | membrane potential fluorescence | 61% of 920 active | shares compounds with TRPC6 inh | activity change, negative = inhibition, % at 10 µM;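 active = rise or fall in signal beyond 3 SD of buffer-only wells in both replicate plates, either sign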;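 also: integrated kinetic ratio of fluorescence range over baseline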
# HEK293 MPD ctr 2-1: nonspecific membrane potential effects, parental HEK293, confirmation, counter-screen for TRPC6 inhibitor project, cell-based, second counter screen | 31% of 920 active | parental HEK293 membrane potential dye fluorescence; maximal acetylcholine challenge after compound addition | shares compounds with TRPC6 inh | AID 2779, 2010 | signal change vs control, % at 10 µM;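 active = membrane potential signal moving either way by over 3 SD of the maximum-effect control, in both duplicate plates, meaning non-specific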
# HEK293 MPD ctr-1: membrane potential modulation in parental HEK293, confirmation, counter-screen for TRPC6 inhibitor project, cell-based; membrane potential signal change, % at 10 µM; parental HEK293 membrane potential dye fluorescence; shares compounds with TRPC6 inh; AID 2780, 2010; 60% of 920 active;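 active = membrane potential signal shifting up or down by more than 3 SD of buffer-only wells, on both duplicate plates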
# HEK293 MPD ctr-2: parental HEK293 membrane potential modulation, confirmation, counter-screen for TRPC6 modulator project, cell-based | membrane potential dye fluorescence | membrane potential signal change, % at 10 µM | shares compounds with TRPC6 inh | 51% of 2,400 active;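 active = membrane potential signal moves up or down beyond 5 SD from buffer-only wells, on both duplicate plates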
# HEK293 MPD ctr 2-2: parental HEK293 nonspecific activity of TRPC6 modulators, second screen | shares compounds with TRPC6 inh | membrane potential dye fluorescence; after compound, maximal acetylcholine stimulation | inhibition, % at 10 µM | 14% of 2,400 active;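 active = membrane potential signal drops by more than 5 SD from the mean control signal, in both duplicate plates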;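 also: plate controls were acetylcholine ECmax control wells for no effect and buffer only wells for full effect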
# TRPC4 ctr mod: TRPC4 modulation by TRPC6 hit compounds, confirmation, selectivity assay for TRPC6 modulator project, cell-based, HEK293 TRPC4/mu-opioid, membrane potential dye, mouse; AID 488927, 2010; shares compounds with TRPC6 inh; membrane potential fluorescence; percent change from control (negative = decrease, positive = increase), % at 10 µM; 69% of 2,400 active;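 active = membrane potential signal moved up or down beyond 5 SD of buffer control wells, in both duplicate plates, actives on both sides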;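 also: plate controls were assay buffer wells for no effect and DAMGO maximal-effect wells for full effect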
# TRPC4/MOR inh 2: second check of whether TRPC6 modulators also affect mouse TRPC4; shares compounds with TRPC6 inh; HEK293 TRPC4/mu-opioid, membrane potential dye fluorescence; stimulated with maximal-effect DAMGO; inhibition, % at 10 µM; 55% of 2,400 active;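 active = drop in membrane potential signal beyond 5 SD of the control wells in both duplicate plates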;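 also: TRPC4 counter screen for TRPC6 hits run under conditions tuned for TRPC6 not TRPC4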
# TRPC6 inh conf: mouse TRPC6 channel inhibitors, confirmation, HEK293 cells, membrane potential dye, duplicate; inhibition, % at 10 µM; AID 488960, 2010; shares compounds with TRPC6 inh; ACh-evoked depolarization; 43% of 3,300 active;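 active = fluorescence ratio falls more than 5 SD below the full-stimulation control mean, in both duplicate runs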;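 also: integrated fluorescence ratio of peak minus minimum over baseline after agonist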
# TRPC6 act confirm: mouse TRPC6 channel activators, confirmation, HEK293 cells, membrane potential dye, duplicate; 11% of 2,800 active; AID 488961, 2010; shares compounds with TRPC6 inh; HEK293-TRPC6 membrane potential dye fluorescence, FDSS; activation, % at 10 µM;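 active = ratio signal rise beyond 5 SD above unstimulated control wells' mean, seen in both duplicate runs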;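 also: plate controls were buffer EC0 wells for no effect and acetylcholine ECmax response for full effect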
# * hit, by the source's call; i = inactive; / = no result given.
SMILES,TRPC6 inh,TRPC6 activator,TRPC4 agonist,TRPC4 block,TRPC4 PAM,TRPC6 inh conf,TRPC6 act confirm,others
CCCCc1nnc(NC(=O)c2ccc3c(=O)n4c(nc3c2)CCC4)s1,-7.4*,i,i,i,i,i,i,TRPC4 spec 2=i;TRPC4 spec=-15%*;HEK293 MPD ctr 2-1=i;HEK293 MPD ctr-1=-130%*
CCOc1cccc2sc(N(CCCN(C)C)C(=O)c3ccc(S(=O)(=O)N4CCCCCC4)cc3)nc12,i,i,i,i,i,/,/,
O=C(O)c1cccc(NS(=O)(=O)c2cccc3nsnc23)c1,i,i,i,i,i,/,/,
COCCCn1cc(C(=O)c2cc(OC)ccc2OCC(=O)N2CCCCC2C)cc(C#N)c1=O (stereo unspecified),i,i,i,i,i,/,/,
COc1cccc(-c2nn(-c3ccccc3)cc2CO)c1,i,i,i,i,i,/,/,
FC(F)(F)c1cc(CCN2CCNC[C@@H]2Cc2ccccc2)cc(C(F)(F)F)c1,-5.6*,i,i,i,i,i,i,HEK293 MPD ctr-2=i;HEK293 MPD ctr 2-2=i;TRPC4 ctr mod=i;TRPC4/MOR inh 2=48%*
CCCCCCCCCn1c2c(c(=N)c3c1CCC3)CCCC2,i,i,i,i,i,/,/,
Cn1c(=O)oc2cc(NC(=O)CCl)ccc21,i,i,i,i,i,/,/,
O=C(CNC(=O)c1cccs1)Nc1ccncc1,i,i,i,i,i,/,/,
O=C1c2cccc3cccc(c23)C(=O)N1CCCN1CCN(c2ccc(F)cc2)CC1,-7.1*,i,i,i,i,i,i,HEK293 MPD ctr-2=i;HEK293 MPD ctr 2-2=i;TRPC4 ctr mod=-12%*;TRPC4/MOR inh 2=66%*
Cc1occc1C(=O)Nc1cccc([N+](=O)[O-])c1C,i,i,i,i,i,/,/,
